High-throughput results as filed in PubChem BioAssay.
Compounds with a hit are over-represented: about 2% of the library has one in this group of screens.
UPR XBP1 act: adaptive UPR (XBP1) activation; CHO-XBP1 luciferase reporter, IRE1-XBP1 UPR activation, luminescence; percent of tunicamycin response, DMSO as zero; activation, % at 20 µM; 0.33% of 330,000 active; AID 463104;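 active means versus positive control, 20 µM dose yields 30% or more activation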
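Test system: CHO-XBP1 luciferase reporter cells | Buffer or medium: Serum-containing F12 medium, 10% FBS | Schedule: 6 h compound exposure at 37 °C, 5% CO2 | Detection: Steady-Glo luciferase glow luminescence, 10 min after reagent addition | Read-out basis: Activation, % of tunicamycin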
MC4R barr agon: human MC4R agonism via beta-arrestin; P32245; 0.98% of 360,000 active; U2OS MC4R beta-arrestin complementation, luminescence; percent of melanotan II response, DMSO zero; AID 540308; activation, % at 8.9 µM;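 active means activation above a per-plate cutoff, the mean activation of sample wells on that plate plus 3 SD, cut at about 8% in these data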
UPR CHOP act: apoptotic UPR (CHOP) activation; CHO-CHOP luciferase reporter, luminescence; percent of tunicamycin response over DMSO baseline; activation, % at 10 µM; 0.34% of 330,000 active; AID 449763;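 active means at 10 µM dose, activation of 40% or more, normalized to positive control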
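Test system: CHO CHOP reporter cells. Input: 500 CHO-CHOP cells per well. Medium: F12 with 10% FBS. Technique: luciferase luminescence. Measure: percent activation relative to tunicamycin control. Dosing: 10 µM compound, 0.5% DMSO. Timing: 16-18 h cell attachment, then 6 h compound exposure, 37 °C.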
A1 inh: inhibitors of the anti-apoptotic protein A1, read as caspase activation. caspase activation, % (test concentration not listed). MEF A1-2A-BIM cells, Caspase-Glo 3/7 luminescence, 3 h; percent of clofoctol response, vehicle zero. AID 2462. 0.066% of 330,000 active;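 active means over half of replicate activation scores above 10%, or exactly half above 10 with the replicate mean above 10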
MC4R antag cAMP: blocks human MC4R cAMP signaling; MC4R-expressing cells, MTII-stimulated cAMP, LANCE TR-FRET; inhibition, % at 6.5 µM; AID 540295; 0.48% of 360,000 active;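 active means inhibition above its plate's cutoff, the mean of tested wells on that plate plus 3 SD, cut at about 29% in these data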
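System: U2OS cells stably expressing human melanocortin 4 receptor (MC4R). Reagent: Melanotan II challenge after compound preincubation. Doses: 6.5 µM. Times: 30-min compound, 1-h challenge, 1-h detection, room temperature. Measured by: TR-FRET with Eu-cAMP and labeled anti-cAMP, 671 nm. Replicates: singlicate.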
MC4R barr conf: human MC4R beta-arrestin agonism confirmation; shares compounds with MC4R barr agon; U2OS MC4R beta-arrestin recruitment, luminescence; scaled DMSO 0%, Melanotan II 100%; activation, % at 8.9 µM; 31% of 2,400 active; AID 602192;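 active means mean activation across replicates above the hit cutoff set in the earlier primary screen, cut at about 8% in these data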
MOR-DOR barr ag: OPRM1-OPRD1 heterodimer agonism counter-screen. shares compounds with MC4R barr agon. U2OS PathHunter beta-arrestin, beta-gal luminescence; percent of deltorphin B response, DMSO zero. activation, % at 9.2 µM. 5.8% of 2,400 active;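 active means mean activation across replicates exceeds the hit threshold derived in the earlier primary screen, cut at about 18% in these data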
Target sequence (P35372 whole entry, looked up): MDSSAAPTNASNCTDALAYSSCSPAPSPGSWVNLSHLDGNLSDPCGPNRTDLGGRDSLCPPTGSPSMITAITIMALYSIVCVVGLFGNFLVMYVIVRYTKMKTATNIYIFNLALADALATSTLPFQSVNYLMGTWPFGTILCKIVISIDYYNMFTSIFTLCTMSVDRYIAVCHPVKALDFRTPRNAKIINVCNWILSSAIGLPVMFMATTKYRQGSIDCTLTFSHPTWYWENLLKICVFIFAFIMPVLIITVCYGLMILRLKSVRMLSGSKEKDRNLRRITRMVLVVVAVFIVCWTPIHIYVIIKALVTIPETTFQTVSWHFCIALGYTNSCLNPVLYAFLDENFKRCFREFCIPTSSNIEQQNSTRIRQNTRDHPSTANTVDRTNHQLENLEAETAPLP
Target sequence (P41143 whole entry, looked up): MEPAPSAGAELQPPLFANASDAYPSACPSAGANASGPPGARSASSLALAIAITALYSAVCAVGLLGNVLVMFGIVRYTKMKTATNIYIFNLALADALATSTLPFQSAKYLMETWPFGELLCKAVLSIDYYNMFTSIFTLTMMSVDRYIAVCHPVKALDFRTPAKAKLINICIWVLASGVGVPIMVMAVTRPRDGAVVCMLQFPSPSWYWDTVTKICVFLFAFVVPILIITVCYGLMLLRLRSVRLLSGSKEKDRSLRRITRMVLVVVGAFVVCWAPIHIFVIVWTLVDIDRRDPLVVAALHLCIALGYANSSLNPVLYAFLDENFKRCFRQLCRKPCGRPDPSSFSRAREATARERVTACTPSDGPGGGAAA
Each line names hits and unclear results; the compound was inactive in the other large screens (follow-up assays come after a bar, where shown).

CCSc1nnc(NC(=O)c2csc3c2CCCC3)s1	MC4R barr agon 15 | MC4R barr conf 27 | MOR-DOR barr ag inactive
CCCNC(=O)C1(C)CCCN(Cc2ccc(-c3ccccc3)o2)C1 (centres undefined)	none (no result: UPR XBP1 act, UPR CHOP act, A1 inh)
CC1CCN(Cc2c(C(=O)N/N=C/c3cc(Cl)ccc3O)nnn2-c2nonc2N)CC1	none
COC(=O)c1cccc(CC2(C)C(=O)Nc3cc(-c4ccccc4Cl)ccc32)c1 (centres undefined)	none (no result: UPR XBP1 act, UPR CHOP act, A1 inh)
c1ccc2c(c1)oc1c(Nc3ccc4c(c3)OCO4)ncnc12	MC4R barr agon 11 | MC4R barr conf inactive | MOR-DOR barr ag inactive
COc1cc2c(cc1NC(=O)Nc1cccc(C)c1)oc1ccccc12	MC4R barr agon 11 | MC4R barr conf inactive | MOR-DOR barr ag inactive
C#CCn1c(=NC(=O)c2cc(-c3cccs3)nc3ccccc23)sc2cc(S(N)(=O)=O)ccc21	MC4R barr agon 20 | MC4R barr conf 10 | MOR-DOR barr ag inactive
O=S(=O)(Nc1cc2nc3ccccc3nc2n1Cc1ccccc1)c1ccc(Cl)cc1	MC4R barr agon 15 (no result: UPR XBP1 act, UPR CHOP act) | MC4R barr conf 10 | MOR-DOR barr ag inactive
COC(=O)N/N=C/c1ccccc1OCCOc1ccc(OC)cc1	none
COc1cc(S(=O)(=O)NC2CCSc3ccccc32)ccc1NC(C)=O (centres undefined)	none
O=C(NCCNC(=O)c1ccc(-c2cc(Cl)ccc2Cl)o1)c1cnccn1	none (no result: UPR XBP1 act, UPR CHOP act, A1 inh)
COC(=O)c1c(NC2=NS(=O)(=O)c3ccccc32)sc2c1CCC(C(C)(C)C)C2 (centres undefined)	none (no result: UPR XBP1 act, UPR CHOP act, A1 inh)
Cc1ccc(CNC(=S)Nc2ccc(C)c([N+](=O)[O-])c2)cc1	MC4R barr agon 13 | MC4R barr conf inactive | MOR-DOR barr ag inactive
COc1ccc(C2CCc3cc4c(cc3C2=NOC(C)=O)OCO4)cc1OC (centres undefined)	none (no result: UPR XBP1 act, UPR CHOP act, A1 inh)
Cc1ccc(-c2cc(-c3ccccc3)c(C#N)c(Br)n2)cc1	none
Cc1ccc(NC(=O)c2ccc(S(=O)(=O)N3CCC(C)CC3)cc2)cc1	MC4R barr agon 11 | MC4R barr conf inactive | MOR-DOR barr ag inactive
Cc1ccc(S(=O)(=O)N2CCN(S(=O)(=O)N3CCC(C)CC3)CC2)cc1C	MC4R barr agon 10 | MC4R barr conf inactive | MOR-DOR barr ag inactive
CCc1ccc(OCC(O)CN2CCN(c3ccccc3)CC2)cc1 (centres undefined)	MC4R barr agon 11 | MC4R barr conf inactive | MOR-DOR barr ag inactive
O=C(COc1ccccc1)Nc1nc2cc3c(cc2s1)OCCO3	MC4R barr agon 13.9 | MC4R barr conf inactive | MOR-DOR barr ag inactive
COc1cc(-c2cc(NC(C)=O)c3ncc(-c4ccc(F)cc4)n3c2)cc(OC)c1OC	MC4R barr agon 12 (no result: UPR XBP1 act, UPR CHOP act, A1 inh) | MC4R barr conf 8.6 | MOR-DOR barr ag inactive
O=C(Nc1nnc(SCc2ccc(F)cc2)s1)c1ccc2ncsc2c1	MC4R barr agon 17 (no result: UPR XBP1 act, UPR CHOP act, A1 inh) | MC4R barr conf inactive | MOR-DOR barr ag inactive
COc1cc(/C=N/NC(=O)c2ccc(COc3cc(C)ccc3C(C)C)cc2)cc(OC)c1O	none
COc1ccc([C@H]2C[C@@H](n3cc(COC(=O)c4ccccc4)nn3)[C@H](O)CN2Cc2cccs2)cc1	none (no result: UPR XBP1 act, UPR CHOP act, A1 inh)
Cc1ccc(C)c(C(O)c2ncc(-c3ccccc3F)[nH]2)c1 (centres undefined)	none (no result: UPR XBP1 act, UPR CHOP act, A1 inh)
N/C(Cc1ccc(Cl)cc1)=N\OC(=O)c1cccc2ccccc12	MC4R barr agon 11 | MC4R barr conf 11 | MOR-DOR barr ag inactive
CCCc1ccc(OCC(O)CN2CCN(c3ccccc3)CC2)cc1 (centres undefined)	none
Cc1ccc(CN2CCC(C)(Oc3cccc(Cl)c3)C2)cc1 (centres undefined)	none (no result: UPR XBP1 act, UPR CHOP act, A1 inh)
CCCn1c(SCC(=O)N2N=C3/C(=C/c4ccc(OC)cc4)CCCC3C2c2ccc(OC)cc2)n[nH]c1=O (centres undefined)	MC4R barr agon 13 | MC4R barr conf 14 | MOR-DOR barr ag inactive
COc1cccc(C(=O)Nc2nnc(-c3ccccc3)s2)c1	MC4R barr agon 13 (no result: UPR XBP1 act, UPR CHOP act) | MC4R barr conf inactive | MOR-DOR barr ag inactive
CCCc1cc(=O)oc2c(C)c(OCC(=O)Nc3ccc(CN4CCOCC4)cc3)ccc12	MC4R barr agon 16 | MC4R barr conf inactive | MOR-DOR barr ag inactive
Cc1cc(NC(=O)c2cccc(COc3ccc(Br)cc3)c2)no1	MC4R barr agon 12 | MC4R barr conf 12 | MOR-DOR barr ag inactive
C#CCn1c(=NC(=O)c2cc(Cl)sc2Cl)sc2cc(S(N)(=O)=O)ccc21	none
CCOC(=O)c1ccc(NC(=O)Nc2cc(C)on2)cc1	MC4R barr agon 11 | MC4R barr conf inactive | MOR-DOR barr ag inactive
CCOc1ccc(NC2=CC(=O)C(=O)c3ccccc32)cc1	none (no result: UPR XBP1 act, UPR CHOP act, A1 inh)
c1cc2c(cc1C1CCCCC1)c1c3n2CCCNC3CCC1 (centres undefined)	MC4R barr agon 15 | MC4R barr conf 32 | MOR-DOR barr ag inactive
O=Cc1ccc(-c2cccc(C(=O)O)c2)o1	none
CCCCCOC(=O)Nc1ccc(S(=O)(=O)Nc2cccc([N+](=O)[O-])c2)cc1	MC4R barr agon 14 | MC4R barr conf 9.7 | MOR-DOR barr ag inactive
CC1(C)CN(Cc2ccccc2)C(=O)[C@H]1CC(=O)Nc1ccc(Br)cc1	none (no result: UPR XBP1 act, UPR CHOP act, A1 inh)
CCOC(=O)CCC1(C(=O)OC)C(=O)CCCCCC=C1C(=O)OC (centres undefined)	none (no result: UPR XBP1 act, UPR CHOP act, A1 inh)
Cc1nc2ccc(C(=O)N(C)Cc3ccco3)cn2c1N(C)CC1CCCCC1	none (no result: UPR XBP1 act, UPR CHOP act, A1 inh)
O=C1/C(=C\c2ccco2)SC(=S)N1C1CCCCC1	none (no result: MC4R barr agon, MC4R antag cAMP)
CCOc1ccc(Cn2c3ccc(OC)cc3c3nc4ccccc4nc32)cc1	MC4R barr agon 30 (no result: UPR XBP1 act, UPR CHOP act) | MC4R barr conf 38 | MOR-DOR barr ag inactive
N=c1n(CCN2CCCCC2)c2ccccc2n1CC(=O)c1cccc([N+](=O)[O-])c1	MC4R barr agon 11 | MC4R barr conf inactive
Nc1nonc1-n1nnc(C(=O)N/N=C/c2ccc(OCc3ccccc3)cc2)c1CNc1ccccc1	MC4R barr agon 25 | MC4R barr conf inactive | MOR-DOR barr ag inactive
CCN(CC)CCN(C(=O)CCS(=O)(=O)c1ccccc1)c1nc2c(C)cc(C)cc2s1	MC4R barr agon 12 | MC4R barr conf inactive | MOR-DOR barr ag inactive
COc1ccccc1C(=O)O/N=C1/CCCc2c1ccc(OC)c2[N+](=O)[O-]	MC4R barr agon 20 | MC4R barr conf inactive | MOR-DOR barr ag inactive
O=c1[nH]c(-c2ccc(F)cc2)nc2c1sc(=S)n2-c1ccccc1	none
Cc1cc(O)cc(O)c1/C=N/NC(=O)c1ccc2c(c1)OCCO2	none (no result: UPR XBP1 act, UPR CHOP act, A1 inh)
